44 molecules from ChEMBL document CHEMBL1143012, “Synthesis and pharmacological in vitro and in vivo evaluations of novel triazole derivatives as ligands of the ghrelin receptor. 1” (J Med Chem, 2007) can be followed below.

Experiment [1] has as its target T1, Growth hormone secretagogue receptor type 1 (Homo sapiens, UniProt Q92847). Kind of experiment: Displacement of [125I-His9]ghrelin from human GHS1a receptor expressed in LLC PK1 cells. The experiment is classed as cell-based. Put shortly:
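Membranes from LLC PK-1 cells transiently electroporated with hGHS-R1a (harvested about 48 h), 10 µg protein, incubated 60 min at 25 °C with 60 pM 125I-His9-ghrelin in Tris pH 7.3/MgCl2/EDTA/bacitracin buffer. Filtered, washed, gamma counted; nonspecific binding with 10 µM ghrelin. Triplicates, at least three experiments.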

Experiment [2] has as its target T1, Growth hormone secretagogue receptor type 1. Kind of experiment: Agonist activity at human GHS1a receptor expressed in CHO cells assessed as induction of intracellular calcium mobilization. The class given is functional, cell-based. Put shortly: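 CHO cells transiently expressing hGHS-R1a via electroporation, Fluo-4AM loaded (1 µM, 1 h, 37 °C), calcium fluorescence read 60 s at ex 485/em 525 nm. EC50 from agonist dose-response curves, response as percentage of maximal signal from 10 µM ghrelin; triplicates, means of at least three experiments.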
(Calcium assays in cells follow changes in intracellular calcium, usually with a dye or a luminescent sensor.)

The target is the same in experiment [3]. Kind of experiment: Activity at human GHS1a receptor expressed in CHO cells assessed as intracellular calcium mobilization relative to 0.1 uM ghrelin. The experiment is classed as functional, cell-based.

T1 sequence (Q92847 whole entry): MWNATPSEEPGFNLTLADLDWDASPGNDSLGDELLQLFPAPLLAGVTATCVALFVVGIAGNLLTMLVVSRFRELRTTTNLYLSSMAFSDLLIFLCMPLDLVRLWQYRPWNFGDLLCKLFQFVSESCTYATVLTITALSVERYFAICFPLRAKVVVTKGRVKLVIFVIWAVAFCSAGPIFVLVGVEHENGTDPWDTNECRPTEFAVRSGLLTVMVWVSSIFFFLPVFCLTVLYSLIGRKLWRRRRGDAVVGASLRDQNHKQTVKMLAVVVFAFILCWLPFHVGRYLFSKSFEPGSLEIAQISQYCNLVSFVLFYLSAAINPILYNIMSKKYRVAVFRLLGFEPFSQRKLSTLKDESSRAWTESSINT

With `CC(C)(N)C(=O)N[C@H](Cc1c[nH]c2ccccc12)c1nnc(CCc2ccccc2)n1Cc1ccco1`, the IC50 (as a rule, the point on the concentration scale where inhibition reaches its midpoint) in experiment [1] worked out at 420 nM. Further, the EC50 (commonly the concentration giving half of the maximal effect) in experiment [2] is 23 nM. In addition, the Activity in experiment [3] turned out to be 97%.
As for `CC(C)(N)C(=O)N[C@H](Cc1c[nH]c2ccccc12)c1nnc(CCCc2c[nH]c3ccccc23)n1Cc1cccc2ccccc12`, the IC50 in experiment [1] is 140 nM. For the same molecule, the Activity entry is “Partial agonist” in experiment [2] (filed as partial agonist) and 62% in experiment [3].
In the same order, the values of `Cc1ccc(Cn2c(CCc3ccccc3)nnc2[C@@H](Cc2c[nH]c3ccccc23)NC(=O)C(C)(C)N)cc1` are 140 nM, “Partial agonist” and 19%.
On to `COc1cccc(Cn2c(CCc3c[nH]c4ccccc34)nnc2[C@@H](Cc2c[nH]c3ccccc23)NC(=O)C(C)(C)N)c1`, for which the EC50 in experiment [2] worked out at 4 nM. For the same molecule, the Activity in experiment [3] worked out at 63%.
`Cn1c(CCc2c[nH]c3ccccc23)nnc1[C@@H](Cc1c[nH]c2ccccc12)NC(=O)C(C)(C)N`: the IC50 in experiment [1] was determined as 580 nM.
In the case of `CC(C)(N)C(=O)N[C@H](Cc1c[nH]c2ccccc12)c1nncn1CCc1c[nH]c2ccccc12`, in experiment [1], the IC50 was 850 nM.
In turn, `CCCCCCn1c(Cc2ccccc2)nnc1[C@@H](Cc1c[nH]c2ccccc12)NC(=O)C(C)(C)N` yielded an IC50 in experiment [1] of 470 nM. In addition, the Activity result is “Partial agonist” in experiment [2] (filed as partial agonist) and 67% in experiment [3].
As to `COc1cc(Cn2c(Cc3ccccc3)nnc2[C@@H](Cc2c[nH]c3ccccc23)NC(=O)C(C)(C)N)cc(OC)c1`, in experiment [1], the IC50 amounted to 110 nM. Further, the results for the Activity result in experiment [2] (filed as partial agonist) and in experiment [3] were “Partial agonist” and 29%, respectively.
Regarding `COc1cccc(Cn2c(CCCc3c[nH]c4ccccc34)nnc2[C@@H](Cc2c[nH]c3ccccc23)NC(=O)C(C)(C)N)c1`, the IC50 in experiment [1] turned out to be 22 nM. Also, the EC50 in experiment [2] is 18 nM. In experiment [3], the Activity was 66%.
`CC(C)(N)C(=O)N[C@H](Cc1c[nH]c2ccccc12)c1nnc(Cc2ccccc2)n1Cc1ccccn1`: in experiment [1], the IC50 is > 1000 nM. Moreover, the Activity result in experiment [2] (filed as partial agonist) is “Partial agonist”; in experiment [3], 78%.
`CC(C)(N)C(=O)N[C@H](Cc1c[nH]c2ccccc12)c1nnc(CCc2ccccc2)n1CCc1ccccc1` displayed an IC50 in experiment [1] of 310 nM. Also, the Activity result was “Partial agonist” in experiment [2] (filed as partial agonist) and 63% in experiment [3].
`CC(C)(N)C(=O)N[C@H](Cc1c[nH]c2ccccc12)c1nnc(Cc2ccccc2)n1Cc1ccc(Cl)c(Cl)c1` showed an IC50 in experiment [1] of 520 nM. The Activity entry in experiment [2] (filed as partial agonist) is “Partial agonist”; in experiment [3], 64%.
Turning to `COc1cccc(Cn2c(Cc3ccccc3)nnc2[C@@H](Cc2c[nH]c3ccccc23)NC(=O)C(C)(C)N)c1`, the figures for the Activity entry in experiment [2] (filed as partial agonist) and in experiment [3] were “Partial agonist” and 50%, respectively.
`CCCCCCn1c(CCc2c[nH]c3ccccc23)nnc1[C@@H](Cc1c[nH]c2ccccc12)NC(=O)C(C)(C)N`: the IC50 in experiment [1] is 195 nM. In addition, the Activity entry in experiment [2] (filed as partial agonist) was “Partial agonist”; in experiment [3], 62%.
In turn, `CC(C)(N)C(=O)N[C@H](Cc1c[nH]c2ccccc12)c1nnc(Cc2ccccc2)n1Cc1ccc(Br)cc1` registered an IC50 in experiment [1] of 440 nM. Besides, the figures for the Activity result in experiment [2] (filed as partial agonist) and in experiment [3] were “Partial agonist” and 16%, respectively.
`COc1ccc(CCn2c(CCc3ccccc3)nnc2[C@@H](Cc2c[nH]c3ccccc23)NC(=O)C(C)(C)N)cc1`: the IC50 in experiment [1] amounted to 550 nM. In addition, the Activity result in experiment [2] (filed as partial agonist) is “Partial agonist”; in experiment [3], 82%.
`CC(C)(N)C(=O)N[C@H](Cc1c[nH]c2ccccc12)c1nnc(Cc2ccccc2)n1Cc1ccccc1`: the IC50 in experiment [1] stood at 500 nM. For the same molecule, the values for the Activity result in experiment [2] (filed as partial agonist) and in experiment [3] were “Partial agonist” and 44%, respectively.
In turn, `COc1ccc(Cn2c(Cc3c[nH]c4ccccc34)nnc2[C@@H](Cc2c[nH]c3ccccc23)NC(=O)C(C)(C)N)c(OC)c1` showed an IC50 in experiment [1] of 1000 nM.
In turn, `CC(C)(N)C(=O)N[C@H](Cc1c[nH]c2ccccc12)c1nnc(CCc2ccccc2)n1Cc1cccs1` gave an IC50 in experiment [1] of 570 nM. For the same molecule, the Activity entry in experiment [2] (filed as agonist) was “Agonist”; in experiment [3], 91%.
`COc1ccc(Cn2c(CCCc3c[nH]c4ccccc34)nnc2[C@@H](Cc2c[nH]c3ccccc23)NC(=O)C(C)(C)N)c(OC)c1`: in experiment [1], the IC50 is 750 nM. In addition, the Activity result in experiment [2] (filed as partial agonist) is “Partial agonist”; in experiment [3], 27%.
In the same order, the values of `CC(C)(N)C(=O)N[C@H](Cc1c[nH]c2ccccc12)c1nnc(CCc2ccccc2)n1Cc1cccc2ccccc12` are 130 nM, “Partial agonist” and 40%.
Consider `CC(C)(N)C(=O)N[C@H](Cc1c[nH]c2ccccc12)c1nnc(Cc2ccccc2)n1CCc1c[nH]c2ccccc12`, for which, in experiment [1], the IC50 amounted to 700 nM. Moreover, the Activity entry is “Agonist” in experiment [2] (filed as agonist) and 95% in experiment [3].
Consider `CC(C)(N)C(=O)N[C@H](Cc1c[nH]c2ccccc12)c1nnc(CCc2ccccc2)n1Cc1ccc([N+](=O)[O-])cc1`, for which, in experiment [1], the IC50 is > 1000 nM. In experiment [3], the Activity came out at 10%.
Consider `CC(C)(N)C(=O)N[C@H](Cc1c[nH]c2ccccc12)c1nnc(CCc2c[nH]c3ccccc23)n1Cc1ccc(F)cc1`, for which the EC50 in experiment [2] is 210 nM. Moreover, the Activity in experiment [3] came out at 59%.
With `CC(C)(N)C(=O)N[C@H](Cc1c[nH]c2ccccc12)c1nnc(Cc2ccccc2)n1CCc1ccccc1`, the IC50 in experiment [1] was > 1000 nM. Also, the Activity result in experiment [2] (filed as partial agonist) is “Partial agonist”; in experiment [3] it was 85%.
`CC(C)(N)C(=O)N[C@H](Cc1c[nH]c2ccccc12)c1nnc(CCc2ccccc2)n1Cc1ccc(F)cc1` returned an IC50 in experiment [1] of 400 nM. The figures for the Activity result in experiment [2] (filed as partial agonist) and in experiment [3] were “Partial agonist” and 20%, respectively.
As for `CC(C)(N)C(=O)N[C@H](Cc1c[nH]c2ccccc12)c1nnc(Cc2ccccc2)n1Cc1cccc2ccccc12`, the figures for the Activity result in experiment [2] (filed as partial agonist) and in experiment [3] were “Partial agonist” and 78%, respectively.
As for `CC(C)(N)C(=O)N[C@H](Cc1c[nH]c2ccccc12)c1nnc(CCCc2c[nH]c3ccccc23)n1Cc1ccc(Br)cc1`, the figures for the Activity result in experiment [2] (filed as partial agonist) and in experiment [3] were “Partial agonist” and 25%, respectively.
On to `CC(C)(N)C(=O)N[C@H](Cc1c[nH]c2ccccc12)c1nnc(CCc2c[nH]c3ccccc23)n1CCc1ccccc1`, for which, in experiment [1], the IC50 was found to be 80 nM. Also, the Activity result in experiment [2] (filed as partial agonist) is “Partial agonist”; in experiment [3] it was 25%.
With `CC(C)(N)C(=O)N[C@H](Cc1c[nH]c2ccccc12)c1nnc(Cc2ccccc2)n1CC(c1ccccc1)c1ccccc1`, in experiment [1], the IC50 is > 1000 nM. Also, the Activity result in experiment [2] (filed as partial agonist) is “Partial agonist”; in experiment [3] it was 60%.
For `Cn1c(Cc2c[nH]c3ccccc23)nnc1[C@@H](Cc1c[nH]c2ccccc12)NC(=O)C(C)(C)N`, in experiment [1], the IC50 came to 1700 nM.
For the molecule `CC(C)(N)C(=O)N[C@H](Cc1c[nH]c2ccccc12)c1nnc(CCc2ccccc2)n1Cc1ccc(Cl)c(Cl)c1`, in experiment [1], the IC50 was found to be 640 nM. Also, the Activity entry is “Partial agonist” in experiment [2] (filed as partial agonist) and 53% in experiment [3].
In experiment [1], `COc1cc(Cn2c(CCc3c[nH]c4ccccc34)nnc2[C@@H](Cc2c[nH]c3ccccc23)NC(=O)C(C)(C)N)cc(OC)c1` came in with an IC50 of 150 nM. Further, the figures for the Activity result in experiment [2] (filed as partial agonist) and in experiment [3] were “Partial agonist” and 22%, respectively.
For the molecule `CC(C)(N)C(=O)N[C@H](Cc1c[nH]c2ccccc12)c1nnc(Cc2c[nH]c3ccccc23)[nH]1`, in experiment [1], the IC50 is 2200 nM.
Turning to `CCCCCCn1c(CCCc2c[nH]c3ccccc23)nnc1[C@@H](Cc1c[nH]c2ccccc12)NC(=O)C(C)(C)N`, the Activity result was “Partial agonist” in experiment [2] (filed as partial agonist) and 32% in experiment [3].
Molecule `CC(C)(N)C(=O)N[C@H](Cc1c[nH]c2ccccc12)c1nnc(CCc2c[nH]c3ccccc23)n1CC(c1ccccc1)c1ccccc1` yielded an IC50 in experiment [1] of 640 nM. Further, the Activity result in experiment [2] (filed as partial agonist) was “Partial agonist”; in experiment [3], 62%.
As to `CC(C)(N)C(=O)N[C@H](Cc1c[nH]c2ccccc12)c1nnc(CCc2c[nH]c3ccccc23)n1-c1ccccc1`, in experiment [2], the EC50 was 41 nM. The Activity in experiment [3] is 91%.
On to `Cc1ccc(Cn2c(Cc3ccccc3)nnc2[C@@H](Cc2c[nH]c3ccccc23)NC(=O)C(C)(C)N)cc1`, for which, in experiment [1], the IC50 amounted to 840 nM. The results for the Activity entry in experiment [2] (filed as partial agonist) and in experiment [3] were “Partial agonist” and 28%, respectively.
For `CC(C)(N)C(=O)N[C@H](Cc1c[nH]c2ccccc12)c1nnc(CCc2ccccc2)n1Cc1ccccn1`, in experiment [1], the IC50 was > 1000 nM. Also, the values for the Activity result in experiment [2] (filed as partial agonist) and in experiment [3] were “Partial agonist” and 59%, respectively.
Take `CC(C)(N)C(=O)N[C@H](Cc1c[nH]c2ccccc12)c1nnc(Cc2ccccc2)n1Cc1ccc(F)cc1`: the Activity result in experiment [2] (filed as partial agonist) is “Partial agonist”; in experiment [3] it was 60%.
As for `CC(C)(N)C(=O)N[C@H](Cc1c[nH]c2ccccc12)c1nnc(CCc2c[nH]c3ccccc23)n1Cc1ccc(Br)cc1`, the IC50 in experiment [1] was 100 nM. In addition, the values for the Activity entry in experiment [2] (filed as partial agonist) and in experiment [3] were “Partial agonist” and 27%, respectively.
Turning to `CC(C)(N)C(=O)N[C@H](Cc1c[nH]c2ccccc12)c1nnc(CCc2c[nH]c3ccccc23)n1Cc1cccc2ccccc12`, the values for the Activity entry in experiment [2] (filed as partial agonist) and in experiment [3] were “Partial agonist” and 54%, respectively.
On to `CCc1ccc(Cn2c(CCc3ccccc3)nnc2[C@@H](Cc2c[nH]c3ccccc23)NC(=O)C(C)(C)N)cc1`, for which the EC50 in experiment [2] was found to be 11 nM. Besides, in experiment [3], the Activity came to 26%.
With `CC(C)(N)C(=O)N[C@H](Cc1c[nH]c2ccccc12)c1nnc(Cc2c[nH]c3ccccc23)n1CCc1ccccc1`, the IC50 in experiment [1] was determined as 300 nM. Further, the Activity entry in experiment [2] (filed as partial agonist) was “Partial agonist”; in experiment [3] it was 88%.
